Test results from ChEMBL document CHEMBL3868584, “Cerasoidine, a Bis-aporphine Alkaloid Isolated from Polyalthia cerasoides during Screening for Wnt Signal Inhibitors” (J Nat Prod, 2016).
Activity calls are given as the source filed them. No cut-off for these calls is given here.

How the values were obtained:
[1] = Inhibition of Wnt signalling in human STF/293 cells assessed as suppression of TCF/beta-catenin-mediated transcriptional activity after 24 hrs by superTOPflash reporter gene assay; type: cell-based; details: STF/293, 24 h
[2] = Cytotoxicity against human STF/293 cells assessed as reduction in cell viability at 2 to 10 uM after 24 hrs by fluorescein diacetate based assay; type: toxicity; details: hek293, 24 h
[3] = Cytotoxicity against human STF/293 cells assessed as reduction in cell viability at 0.5 to 2 uM after 24 hrs by fluorescein diacetate based assay; type: toxicity; details: hek293, 24 h
[4] = Cytotoxicity against human STF/293 cells assessed as reduction in cell viability at 10 to 40 uM after 24 hrs by fluorescein diacetate based assay; type: toxicity; details: hek293, 24 h
[5] = Inhibition of Wnt signalling in human SW480 cells assessed as decrease in beta-catenin level in nucleus at 20 to 60 uM after 24 hrs by Western blot analysis; type: cell-based
In short: (§1)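 SW480 colon cancer cells were treated, then whole, cytoplasmic and nuclear lysates were prepared. These were immunoblotted with anti-β-catenin and anti-c-myc antibodies. β-Actin served as the cytoplasmic fraction control and histone H1 as the nuclear fraction control.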

[6] = Inhibition of Wnt signalling in human SW480 cells assessed as decrease in c-myc level after 24 hrs by Western blot analysis; type: cell-based; in short: as §1
[7] = Inhibition of Wnt signalling in human STF/293 cells assessed as decrease in beta-catenin levels after 24 hrs by Western blot analysis; type: cell-based
In short: (§2)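 STF/293 cells were exposed to the test agent and lysed. Lysates were immunoblotted for β-catenin, c-myc and PPARδ, with β-actin as the protein loading control.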

[8] = Inhibition of Wnt signalling in human STF/293 cells assessed as decrease in c-myc levels after 24 hrs by Western blot analysis; type: cell-based; in short: as §2
[9] = Inhibition of Wnt signalling in human STF/293 cells assessed as decrease in PPARdelta levels after 24 hrs by Western blot analysis; type: cell-based; in short: as §2

Structure (SMILES)	IC50 [1] [µM]	Activity [2]	Activity [3]	other results
COc1cc2c(cc1O)CCn1c-2cc2ccc(O)c(OC)c2c1=O	8.7	Non-Toxic	–	–
COc1cc2c(cc1OC)-c1cc3ccc(OC)c(OC)c3c(=O)n1CC2	0.6	–	Non-Toxic	–
COc1ccc2c(c1)C(=O)c1nccc3cc4c(c-2c13)OCO4 [ATHEROSPERMIDINE]	7.1	Non-Toxic	–	–
COc1ccc2c(c1)c(-c1c3c4c(cc5c(c4c4ccc(OC)cc14)OCO5)CCN3)c1c3c(cc4c(c32)OCO4)CCN1 [BIDEBILINE E]	20.2	–	–	Activity [4]: Non-Toxic; inhibition [5]: Active; inhibition [6]: Dose-dependent effect
O=C1c2ccccc2-c2c3c(cc4ccnc1c24)OCO3 [LIRIODENINE]	0.6	–	Non-Toxic	inhibition [7]: Dose-dependent effect; inhibition [8]: Dose-dependent effect; inhibition [9]: Dose-dependent effect
